# Mdm2-MdmX inh = inhibitors of human Mdm2/MdmX interaction; SaOS-2 split-luciferase Mdm2/MdmX complementation, luminescence; O15151+Q00987; 3% of 330,000 active; inhibition, % at 8 µM;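 active = inhibition of at least 50% at 8 µM in the primary screen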
# Target sequence (O15151 whole entry, looked up): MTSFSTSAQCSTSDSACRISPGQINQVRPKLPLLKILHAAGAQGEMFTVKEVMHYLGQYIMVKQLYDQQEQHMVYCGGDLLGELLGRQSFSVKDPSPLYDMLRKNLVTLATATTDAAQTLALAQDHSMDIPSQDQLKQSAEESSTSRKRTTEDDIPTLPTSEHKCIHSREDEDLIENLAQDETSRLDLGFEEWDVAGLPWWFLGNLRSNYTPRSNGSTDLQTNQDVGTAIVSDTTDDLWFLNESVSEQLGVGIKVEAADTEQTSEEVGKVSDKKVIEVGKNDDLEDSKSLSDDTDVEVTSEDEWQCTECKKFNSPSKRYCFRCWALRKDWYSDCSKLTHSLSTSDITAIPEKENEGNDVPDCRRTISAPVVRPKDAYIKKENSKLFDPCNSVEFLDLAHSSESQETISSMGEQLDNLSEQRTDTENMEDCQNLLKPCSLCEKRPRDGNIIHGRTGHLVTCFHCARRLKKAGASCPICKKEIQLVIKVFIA
# Target sequence (Q00987 whole entry, looked up): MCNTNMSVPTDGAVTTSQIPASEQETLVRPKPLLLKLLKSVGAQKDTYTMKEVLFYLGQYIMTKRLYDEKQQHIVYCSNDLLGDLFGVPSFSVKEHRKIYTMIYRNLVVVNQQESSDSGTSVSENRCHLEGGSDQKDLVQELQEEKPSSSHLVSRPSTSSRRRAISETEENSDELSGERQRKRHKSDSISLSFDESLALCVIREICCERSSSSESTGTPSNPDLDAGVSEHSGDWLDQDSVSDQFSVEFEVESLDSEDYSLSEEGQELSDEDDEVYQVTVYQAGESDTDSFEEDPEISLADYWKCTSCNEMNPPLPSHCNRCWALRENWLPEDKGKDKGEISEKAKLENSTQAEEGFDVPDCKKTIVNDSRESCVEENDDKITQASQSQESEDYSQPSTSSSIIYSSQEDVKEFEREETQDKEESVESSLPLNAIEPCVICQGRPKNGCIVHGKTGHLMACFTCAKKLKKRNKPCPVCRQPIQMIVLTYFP
# CHOP UPR activ = apoptotic UPR (CHOP) activation; CHO-CHOP luciferase reporter, luminescence; percent of tunicamycin response over DMSO baseline; activation, % at 10 µM; 0.34% of 330,000 active; AID 449763;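 active = at 10 µM dose, activation of 40% or more, normalized to positive control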;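 also: 100% = tunicamycin at 10 µg/mL and 0% = DMSO alone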
#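 assay system = CHO CHOP reporter cells | amount = 500 CHO-CHOP cells per well | buffer or medium = F12 with 10% FBS | incubation = 16-18 h cell attachment, then 6 h compound exposure, 37 °C | detection = luminescence read with Steady-Glo | read-out = percent activation relative to tunicamycin control | controls = tunicamycin high control, DMSO low control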
# UPR XBP1 act = adaptive UPR (XBP1) activation. CHO-XBP1 luciferase reporter, IRE1-XBP1 UPR activation, luminescence; percent of tunicamycin response, DMSO as zero. activation, % at 20 µM. 0.33% of 330,000 active;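 active = versus positive control, 20 µM dose yields 30% or more activation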;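 also: 100% = tunicamycin at 10 µg/mL and 0% = DMSO only wells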
#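 Material: IRE1-XBP1 luciferase reporter CHO line / Quantity: one thousand reporter cells per well / Buffer or medium: F12 with 10% serum / Compound: 20 µM single concentration, DMSO 1% / Times: 6 h treatment, 37 °C / Detection: Steady-Glo luciferase glow luminescence, 10 min after reagent addition / Benchmarks: tunicamycin high, DMSO low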
# T cruzi inh = T. cruzi replication inhibition; T. cruzi beta-gal in NIH3T3, luminescence, 90 h; inhibition, % (no concentration beside the values); 1.4% of 300,000 active; AID 1885;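 active = mean inhibition across valid replicates above about 55%, limit read from the data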;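 also: signal also drops with host cell toxicity which is not excluded here; 0% = plate median of DMSO wells and 100% = zero luminescence signal; higher percent means less beta-gal luminescence so fewer parasites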
#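 compound dosing = single 50 nL compound addition per well in DMSO | material = NIH/3T3 host cells with β-galactosidase reporter T. cruzi | input = 5,000 host fibroblasts per well | timing = ≥90 h infection period, 3 h prior cell attachment | read-out basis = percent inhibition of parasite-derived β-gal signal | detection = GalScreen β-gal luminescence, detergent lysis, 60 min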
# CSC inhib = blocks cancer stem cells; inhibition, % at 7.5 µM; 1.1% of 300,000 active; cancer stem cell-like cells viability, luminescence; in the data active = inhibition above about 75%; tested in HMLE shEcad cells
# Beta apoptosis = blocks beta cell apoptosis. 0.8% of 300,000 active. AID 435005. INS-1E cytokine-induced death, ATP luminescence, 48 h; percent of positive-control rescue, neutral wells zero. protection from apoptosis, % (no concentration beside the values);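 active = Every replicate reaches about 75%, or at least half do and their mean reaches it too, limit read from the data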;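 also: 0% = cytokine-treated negative control wells and 100% = positive control rescue; higher means more ATP so stronger rescue from cytokine killing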
# UPR CHOP confirm = confirmation of apoptotic unfolded protein response (CHOP) activators. shares compounds with CHOP UPR activ. CHO-CHOP cells, CHOP-luciferase reporter luminescence; percent of tunicamycin response, DMSO as zero. activation, % at 10 µM. 64% of 1,000 active. AID 463112; in the data active = activation above about 33%;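 also: 0% = DMSO wells and 100% = tunicamycin 10 µg/mL wells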
# An asterisk follows results filed as active; ? = inconclusive; / = no result shown. Hits are enriched below; roughly 5% of the tested compounds scored in any of these assays.
SMILES,Mdm2-MdmX inh,CHOP UPR activ,UPR XBP1 act,T cruzi inh,CSC inhib,Beta apoptosis,UPR CHOP confirm
C=CCn1nc([N+](=O)[O-])nc1Sc1cccc2cccnc12,33,168*,14,50,-18,95*,230*
O=C(Oc1c(CN2CCOCC2)cc(Cl)c2cccnc12)c1ccccc1F,46,79*,20,74*,22,63,70*
O=C1NN(c2cccc(Br)c2)C(=O)/C1=C/c1cccs1,-24,43*,17,-14,9,-4,60*
Cc1cn2nc(N)c3ccccc3c2n1,-1,41*,-2,/,1,-1,-1
Oc1ccc(-c2csc(-c3ccccc3)n2)cc1O,11,143*,13,-37,/,/,53*
CN1CCN(NC(=S)Nc2ccc(Oc3ccccc3)cc2)CC1,-20,1,-1,12,-2,-4,/
OCOCCCn1c(C2CCCN2c2nc(-c3ccc(F)cc3)cs2)nc2cc(Cl)c(N3CCCCC3)cc21 (stereo not drawn),28,-3,-1,-3,28,3,/
CC(C)n1c(O)c(N=NC(=O)c2ccccc2NS(=O)(=O)c2cccs2)c2ccccc21,-26,1,3,20,16,-5,/
O=C(/C=C/c1ccc([N+](=O)[O-])cc1)/C=C/c1ccco1,14,57*,-2,22,76*,2,108*
COc1ccc(-c2cc3ccccc3oc2=O)cc1NC(=O)c1cccnc1,4,0,1,6,6,2,/
Cc1ccc2nc(N(CCCN(C)C)C(=O)CN3C(=O)c4ccccc4C3=O)sc2c1,7,0,-1,61*,-12,2,/
CC1=C/C(=N\OC(=O)/C=C/c2ccccc2)C(C)=CC1=O,32,107*,-5,-31,10,-20,41*
COc1nc(N)nc(NC(=O)c2cccs2)c1N=O,19,70*,-1,-4,53,-10,62*
CCc1c(C)sc(NC(=O)c2cccs2)c1C#N,-32,50*,5,13,5,5,1
CC(SC1=NCCS1)C(=O)Nc1nnc(-c2ccc(F)cc2)s1 (stereo not drawn),-19,4,-3,-28,31,-1,/
O=C(O)C1CCCN1C(=O)C1CCN(S(=O)(=O)c2cccc(C(F)(F)F)c2)CC1 (stereo not drawn),-14,-1,-3,/,/,/,/
O=C(Cn1cnc2cc([N+](=O)[O-])ccc2c1=O)NCc1ccc(Cl)cc1,-4,1,-2,52,-4,-10,/
Cc1ccc(NS(=O)(=O)c2ccc3c(c2)n(C)c(=O)n3C)c(C)c1,-14,3,0,-16,-5,-7,/
CCN(C(=O)COC(=O)CCC(=O)c1ccccc1)c1c(N)n(Cc2ccccc2)c(=O)[nH]c1=O,3,1,1,/,3,0,/
O=C(Cc1ccc(F)cc1)NC1CCSC1=O (stereo not drawn),27,41*,2,-4,-11,/,-2
CCOc1ccc(C2N(c3ccc(F)cc3)C(=O)C3CCCN32)cc1OC (stereo not drawn),-14,-1,0,4,2,-6,/
COC(=O)C1=C(C)N(c2ccc(C)c(C)c2)/C(=C/c2cccs2)C1=O,20,90*,15,40,26,0,50*
Cc1ccc(C(=O)N/C(=C\c2cccs2)C(=O)NCCCn2ccnc2)cc1,14,2,-2,-5,-4,2,/
O=c1oc2ccccc2c(O)c1Cc1cc(Cl)c2cccnc2c1O,28,0,-2,-11,?,6,/
CCN(CC)S(=O)(=O)c1ccc(C)c(NC(=O)CNc2cccc(S(=O)(=O)N3CCCC3)c2)c1,-5,0,-5,13,-6,/,/
SMILES,Mdm2-MdmX inh,CHOP UPR activ,UPR XBP1 act,T cruzi inh,CSC inhib,Beta apoptosis,UPR CHOP confirm
Oc1ccc(/C=N/N(c2ccccc2)c2ccccc2)cc1O,0,107*,9,-5,43,6,33*
COc1cc(NC(=O)CNc2cccc(S(=O)(=O)N3CCOCC3)c2)cc(OC)c1,7,41*,4,/,/,/,-2
O=C(NC1CCCC(C(F)(F)F)C1)c1ccc([N+](=O)[O-])o1 (stereo not drawn),41,64*,9,/,69,-49,12
O=C(Nc1nnc(-c2ccc(F)cc2)s1)Nc1ccccc1F,2,1,3,3,-14,-4,/
Cc1cc(S(=O)(=O)N2CCN=C2c2ccccc2)ccc1F,4,-2,-2,-20,-5,-3,/
O=C(c1cc(-c2ccccc2)nc2ccccc12)N1CCCC1,-24,3,4,4,-19,-11,/
Oc1ccc(/C=N/N=C/c2ccc(O)c(O)c2)cc1O,-5,67*,28,-9,41,-1,9
COc1ccc(CCN2CC(C(=O)N(C)Cc3ccc(C)o3)CCC2=O)cc1 (stereo not drawn),-16,4,-1,3,-4,-1,/
Cn1c(SCC(=O)NCC2CCCO2)ncc(C(=O)Nc2ccc(Cl)cc2)c1=O (stereo not drawn),-16,158*,5,-15,26,-5,138*
COCC(=O)N1CCC(Oc2ccc(C(=O)N3CCN(C)C[C@@H]3C(C)C)cc2)CC1,0,0,-2,-2,/,/,/
CN(C)C(=S)N=Nc1[nH]c2ccccc2c1O,31,466*,7,48,10,23,341*
Cc1ccc(C)c(NC(=O)CSc2nnc(NC(=O)C3CC3)s2)c1,26,3,-3,4,7,-4,/
CCCn1c(CN2CCN(C(=O)OCC)CC2)nc2cc(NC(=O)C(C)C)ccc21,41,50*,-4,-6,30,8,0
CC(=O)c1cccc(NC(=O)CSc2ncc(C(=O)Nc3ccccc3)c(=O)n2C)c1,14,299*,-4,-14,34,-4,460*
CCc1ccc(NC(=O)Nc2ccon2)cc1,-12,6,0,-6,2,-3,/
CCOc1cc(/C=C2/C(=O)ON=C2C)ccc1OCc1ccccc1,17,58*,3,-39,16,70,5
C=CCn1c(=NC(=O)c2cc(Cl)sc2Cl)sc2cc(S(N)(=O)=O)ccc21,33,1,4,28,24,10,/
Cc1ccc(N(C(=O)CNC(=O)c2ccco2)C(C(=O)NC2CCCC2)c2ccncc2)c(C)c1 (stereo not drawn),6,3,-7,-2,-5,2,/
COc1ccc(-n2nc3c(c2NC(=O)CCl)CSC3)cc1,46,49*,-5,-8,2,-13,4
Cc1cc(C)nc(Sc2ncnc(N)c2[N+](=O)[O-])n1,-3,95*,-8,21,2,-32,9
